UPR CHOP act – apoptotic UPR (CHOP) activation; 0.34% of 330,000 active; CHO-CHOP luciferase reporter, luminescence; percent of tunicamycin response over DMSO baseline; activation, % at 10 µM;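 active = at 10 µM dose, activation of 40% or more, normalized to positive control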;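 note: 100% = tunicamycin at 10 µg/mL and 0% = DMSO alone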
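System: CHO-CHOP luciferase reporter cell line; amount: 500 cells/well; buffer or medium: F12 medium containing 10% fetal bovine serum; incubation: 6 h compound exposure at 37 °C after overnight seeding; measured by: luciferase luminescence after 10 min with Steady-Glo reagent; evaluation: % reporter activation, DMSO baseline versus tunicamycin full activation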
UPR XBP1 act – activators of adaptive arm of unfolded protein response (XBP1) | CHO-XBP1 luciferase reporter, IRE1-XBP1 UPR activation, luminescence; percent of tunicamycin response, DMSO as zero | activation, % at 20 µM | 0.33% of 330,000 active | AID 463104;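 active = versus positive control, 20 µM dose yields 30% or more activation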;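 note: 100% = tunicamycin at 10 µg/mL and 0% = DMSO only wells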
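Material: CHO cell line with stable XBP1 luciferase reporter; schedule: 16-18 h cell attachment at 37 °C, then 6 h compound exposure; signal: glow luminescence from Steady-Glo reagent; medium: serum-containing F12 medium, 10% FBS; benchmarks: tunicamycin 10 µg/mL and vehicle-only wells; read-out: percent activation relative to tunicamycin reference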
697 NFkB inh – inhibitors of the PMA/ionomycin-induced NF-kB reporter in 697 B cells; 697 B-cell NF-kB luciferase reporter, 16 h; inhibition, % at 4 µM; 0.33% of 330,000 active; AID 435022; in the data active = inhibition above about 35%
CHOP inh – blocks CHOP induction under ER stress. AID 2732. inhibition, % at 10 µM. 3.8% of 220,000 active. CHO-K1 CHOP-promoter luciferase, tunicamycin-induced, 15-18 h;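 active = compounds that reduced the stress-induced luciferase reporter signal by more than about 70% of percent inhibition, limit read from the data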;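 note: 0% = tunicamycin plus vehicle and 100% = wells without tunicamycin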
Jurkat NFkB inh – lowers PMA/ionomycin-induced NF-kB signal in Jurkat cells | PMA/ionomycin-induced NF-kB luciferase reporter, luminescence | inhibition, % at 4 µM | 0.53% of 330,000 active; in the data active = inhibition above about 50%
CHOP inh conf – confirmation of CHOP induction inhibitors; AID 504437; shares compounds with CHOP inh; CHO-CHOP promoter luciferase reporter, tunicamycin-induced, luminescence; 45% of 2,100 active; inhibition, % at 10 µM;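 active = mean of three repeat readings of reporter signal inhibition above a set limit, cut at about 70% in these data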;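 note: 0% = tunicamycin plus vehicle and 100% = wells lacking tunicamycin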
* hit, by the source's call; . = not tested or not shown. The entries come from a sample that favours hits as a whole.

SMILES	UPR CHOP act	UPR XBP1 act	697 NFkB inh	CHOP inh	Jurkat NFkB inh	CHOP inh conf
Cc1n[nH]c(=S)n1/N=C/c1ccccc1OCc1ccc(Cl)cc1Cl	2.2	16.3	-8.1	101.6*	9.1	3.3
O=C(/C=C/c1ccncc1)c1ccc(NC(=O)c2ccccc2F)cc1	.	.	.	105.8*	.	-125.2
COc1cc(NC(=O)c2onc(C)c2Cl)cc(OC)c1OC	-1.7	2.6	17.4	.	-17.7	.
Cc1ccc(OCC(=O)N2N=C(C(F)(F)F)CC2(O)C(C)(C)C)cc1C (configuration not stated)	-2.4	-1.1	-70.7	103.2*	-16.1	116.0*
Cc1ccc(OCCOc2ccc(Br)cc2/C=N\NC(N)=O)cc1	0.7	0.3	-13.0	103.3*	-21.1	38.8
Cc1ccc(O)c(-c2cc(C(=O)Nc3ccc(S(=O)(=O)N4CC(C)OC(C)C4)cc3)[nH]n2)c1 (configuration not stated)	0.3	3.0	3.1	98.5*	4.8	33.0
O=[N+]([O-])c1cccnc1N1CCC(c2cc(-c3cccc(C(F)(F)F)c3)n[nH]2)CC1	1.6	0.2	-6.7	103.0*	3.8	47.6
Cc1cc(Br)c2c(c1)/C(=C/C(=O)c1cccs1)C(=O)N2	14.8	17.3	-13.8	99.0*	3.8	80.2*
O=C(Nc1nc2ccccc2s1)Nc1ccc([N+](=O)[O-])cc1Cl	0.2	1.4	-13.0	39.5	-10.1	.
CCCc1nn(-c2ccccc2)c2c1C(c1cccs1)C(C#N)=C(N)O2 (configuration not stated)	-1.3	-4.3	-36.6	107.7*	-28.1	-37.8
O=C(NCc1ccccn1)C(=O)NCC1OCCCN1S(=O)(=O)c1cc(F)ccc1F (configuration not stated)	0.5	-1.0	-3.3	.	9.4	.
Cc1ccnc(OC(C(=O)O)C(OCc2ccccc2)(c2ccccc2)c2ccc(C(F)(F)F)cc2)n1 (configuration not stated)	2.1	-1.1	-34.3	.	2.8	.
CCc1nn(CC(=O)NCCCN(CC)c2cccc(C)c2)c(=O)c2cc3occc3n12	1.4	-2.4	-10.2	103.8*	6.8	31.0
COc1ccc(NC(=O)c2sc3nc(N4CCOCC4)c4c(c3c2N)CC(C)(C)OC4)cc1	4.2	-5.1	8.6	.	-18.4	.
COc1ccccc1C(=O)NC(CCSC)C(=O)Nc1ccc(C)c(S(=O)(=O)N2CCOCC2)c1 (configuration not stated)	-1.9	-3.3	-12.7	.	-5.9	.
COc1cccc2cc(C(=O)c3ccccc3)oc12	3.5	8.4	-47.6	-7.5	-57.1	.
CC(C)(CNC(=O)c1ccc(NS(=O)(=O)c2ccc(Br)cc2)cc1)N1CCOCC1	1.9	-0.1	-1.6	.	3.2	.
O=c1c(Cl)c(Cl)cnn1Cc1ccc(F)cc1	8.7	-1.0	-9.5	-99.5	2.3	.
Cc1csc(NC(=O)CSC2=NS(=O)(=O)c3ccccc3N2)n1	-0.1	-0.1	-3.6	.	9.3	.
c1ccc2c(c1)nnn1c3ccccc3nc21	-2.0	-1.4	-229.6	-16.5	-127.7	.
CC(C)(C)n1nnnc1CN(Cc1ccc(F)cc1)Cc1ccco1	-0.9	-0.7	7.1	100.6*	-2.3	62.3
CC(C)(C)C(=O)NC(NC(=S)Nc1sc2c(c1C#N)CCCC2)C(Cl)(Cl)Cl (configuration not stated)	-1.3	-1.6	-26.0	97.1*	-8.5	74.4*
COc1cccc2cc(/C(=N/O)c3ccc(Br)cc3)oc12	0.2	-0.9	-29.5	105.7*	7.7	20.5
Cc1c(Cl)c([N+](=O)[O-])nn1CCCC(=O)Nc1cccc(Cl)c1	-0.3	-4.6	19.6	41.9	5.1	.
CC(Sc1nc2ccccc2c(=O)n1C)C(=O)Nc1ccc2c(c1)OCCO2 (configuration not stated)	3.7	-1.3	-65.3	.	29.7	.
SMILES	UPR CHOP act	UPR XBP1 act	697 NFkB inh	CHOP inh	Jurkat NFkB inh	CHOP inh conf
Cc1cccc(Oc2ccc(N)cc2)c1	-0.2	1.8	-34.5	-9.2	8.1	.
CCOc1cc(CNc2ccc(O)cc2)ccc1OCc1ccc(Cl)cc1Cl	12.0	-7.1	19.4	103.3*	9.7	111.6*
CCCCC(CC)C(=O)Oc1ccc(O)c(C(C)(C)C)c1 (configuration not stated)	-0.5	6.7	-25.5	104.0*	-18.9	117.4*
O=C(O)c1ccc(Nc2cnc3ccccc3n2)cc1	6.0	0.0	-89.6	-55.4	-5.4	.
O=C1C=CC(=O)N1c1ccc(OC(F)F)cc1	.	.	.	106.8*	.	-7.6
CCOC(=O)c1[nH]c2ccc(OC)cc2c1NC(=O)/C=C/c1ccc2c(c1)OCO2	4.2	1.9	4.6	102.0*	10.8	-16.9
Cc1ccc(C(=O)CC(=O)c2cc(Cl)ccc2O)cc1	24.4	3.9	-124.2	102.5*	-104.2	71.6*
CSc1ccc(CN(C)CC(=O)NCCc2ccccc2)cc1	0.6	0.3	-1.1	.	4.1	.
CCCc1nc2oc3c(NCCN(C)C)ncnc3c2c2c1CCCC2	0.0	2.2	-12.6	7.4	-0.2	.
CC(C)NC(=O)NC(=O)CSc1ncc(C(F)(F)F)cc1Cl	0.9	0.7	-8.7	29.4	-5.4	.
CCOc1ccc(-c2nc(N)ncc2Oc2cccc(OC)c2)c(O)c1	-0.3	2.6	-26.4	109.7*	15.0	25.0
CC(=O)OCCCNc1cc(Sc2nc3ccccc3s2)c2nonc2c1[N+](=O)[O-]	-10.3	-6.5	7.6	109.0*	13.0	13.3
COCCCn1c(SC(C)C(=O)Nc2c(C)n(C)n(-c3ccccc3)c2=O)n[nH]c1=O (configuration not stated)	1.9	-3.6	17.6	.	-1.2	.
O/N=C(\c1ccc(Cl)cc1Cl)c1ncc(C(F)(F)F)cc1Cl	-3.3	-0.7	-3.1	106.9*	19.0	111.3*
COc1cc(C(=O)NCc2ncccc2C)ccc1OC1CCN(C(C)=O)CC1	2.5	-2.1	-8.4	.	3.7	.
CCC(=O)NC(c1ccc(Cl)cc1Cl)c1ccc2cccnc2c1O (configuration not stated)	0.8	2.8	-99.4	.	37.2	.
Cc1ccc(C2=NN(C(=O)c3cccs3)C(c3ccccc3O)C2)cc1 (configuration not stated)	0.0	0.3	-6.9	102.6*	-21.1	104.9*
O=C(OCc1csc(-c2ccccc2)n1)c1cccs1	1.3	-2.7	-63.3	34.9	-52.3	.
CC1=NOC(=O)/C1=C/c1ccc2c(c1)OCO2	0.0	-1.8	-6.2	100.3*	-8.5	-27.2
COc1ccc(N2CCN(C(=O)COCc3cc(-c4ccc5c(c4)OCO5)on3)CC2)cc1	1.0	-2.0	-48.3	.	-9.2	.
O=C(COc1ccccc1Cl)NCc1ccccc1	5.1	-0.9	-74.9	.	-41.7	.
COc1cccc(CNS(=O)(=O)c2c(C)[nH]c(C)c2C(=O)N2CCCC2)c1	-1.0	-1.6	3.4	.	7.3	.
Cc1cccc([C@@H]2[C@@H]3C(=O)N(Cc4ccccc4)C(=O)[C@@H]3[C@]3(Cc4ccccc4)C(=O)N(c4cccc(F)c4)C(=O)N23)c1	1.2	1.8	-7.0	.	-9.5	.
